Measurements taken from ChEMBL document CHEMBL4334429, “Rational design of novel amphipathic antimicrobial peptides focused on the distribution of cationic amino acid residues” (Medchemcomm, 2019).
Activity calls are given as the source filed them. No cut-off for these calls is given here.

Tests used:
Erythrocyte = assay: Hemolytic activity in human RBC after 3 hrs; type: ADME, cell-based
How it was run: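 Human red blood cells from Japanese Red Cross volunteers, washed three times and resuspended in PBS. Mixed 1:1 with diluted peptide and incubated 3 h at 37 °C. After centrifugation, supernatant absorbance read at 535 nm. Triton X-100 and M-lycotoxin served as positive controls.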

Proteus vulgaris = assay: Antibacterial activity against Proteus vulgaris NBRC 3045 after 18 hrs by broth microdilution method; type: functional; settings: NBRC 3045, 18 h
How it was run: (§1)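 Bacteria grown to mid-log phase in LB medium at 37 °C. Peptides 2-fold serially diluted from 200 μM to 1.56 μM and mixed 1:1 with inoculum of 10^6 CFU per mL. Incubation 18 h at 35 °C. MIC is the lowest concentration giving complete growth inhibition by visual inspection […].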

Escherichia coli [1] = assay: Antibacterial activity against Escherichia coli NBRC 3972 after 18 hrs by broth microdilution method; type: functional; settings: NBRC 3972, 18 h; how it was run: as §1
Escherichia coli [2] = assay: Antibacterial activity against Escherichia coli DH5[alpha] after 18 hrs by broth microdilution method; type: functional; how it was run: as §1
Lipid bilayer = assay: Induction of membrane disruption in PG/CL/PE unilamellar vesicles assessed as increase in carboxyfluorescein leakage at 6.25 uM by fluorescence assay
How it was run: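 E. coli-mimic liposomes of PG/CL/PE (2 : 1 : 7, w/w) loaded with 50 mM carboxyfluorescein in 20 mM Tris-HCl, pH 7.4; free dye removed by Sephadex G-50 gel filtration. Peptide added at 6.25 μM and leakage read by fluorescence. Release (%) = (Fobs−F0)/(F100−F0) × 100, with 100% set by Triton X-100.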

Pseudomonas aeruginosa = assay: Antibacterial activity against Pseudomonas aeruginosa NBRC 13725 after 18 hrs by broth microdilution method; type: functional; settings: NBRC 13275, 18 h, in the assay text read “NBRC 13275” for “NBRC 13725”; how it was run: as §1
Staphylococcus aureus = assay: Antibacterial activity against Staphylococcus aureus after 18 hrs by broth microdilution method; type: functional; how it was run: as §1
TIG-3 [3] = assay: Cytotoxicity against human TIG3 at 1 to 100 uM after 72 hrs by WST-8 assay; type: cell-based; settings: tig-3, 72 h
How it was run: (§2)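 Human normal fibroblast TIG-3 cells kept in DMEM with 10% FBS and 100 μg ml–1 kanamycin. Seeded at 5 × 10^3 cells per well, treated 24 h later for 72 h. WST-8 reagent then added for 0.5 h at 37 °C, 5% CO2, and absorbance read at 450 nm. Means ± SD, n = 4.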

[4] = tested on: Staphylococcus epidermidis; assay: Antibacterial activity against Staphylococcus epidermidis after 18 hrs by broth microdilution method; type: functional; how it was run: as §1
TIG-3 [5] = assay: Cytotoxicity against human TIG3 at 100 uM after 72 hrs by WST-8 assay; type: cell-based; settings: tig-3, 72 h; how it was run: as §2

Substance	MIC (Proteus vulgaris) [µM]	MIC (Escherichia coli [1]) [µM]	MIC (Escherichia coli [2]) [µM]	Activity (Lipid bilayer)	MIC (Pseudomonas aeruginosa) [µM]	MIC (Staphylococcus aureus) [µM]	MIC [4] [µM]	IC50 (Erythrocyte) [µM]	Activity (TIG-3 [3])	Activity (TIG-3 [5])
H-IWLTALKFLGKHAAKHLAKQQLSKL-NH2								0.78		
H-GIGKFLHSAKKFGKAFVGEIMNS-NH2	> 100	3.12	3.12		12.5	100	25	> 100		
H-KKKKKKKKKGGGLLALLALLA-NH2	> 100	6.25	12.5	Active	6.25	12.5	6.25	25		Toxic

Continued, in another order:

MIC (Proteus vulgaris) [µM]	MIC (Escherichia coli [1]) [µM]	MIC (Escherichia coli [2]) [µM]	Activity (Lipid bilayer)	MIC (Pseudomonas aeruginosa) [µM]	MIC (Staphylococcus aureus) [µM]	MIC [4] [µM]	Substance	IC50 (Erythrocyte) [µM]	Activity (TIG-3 [3])	Activity (TIG-3 [5])
> 100	12.5	25	Active	3.12	100	6.25	H-KKKLAKLKLGAKLKLKGKLGA-NH2	100	Non-Toxic	
> 100	3.12	3.12	Active	1.56	12.5	1.56	H-KLLKKAGKLLKKAGKLLKKAG-NH2	> 100	Non-Toxic	
